Among the data in ChEMBL document CHEMBL1137688, “Design, synthesis and antibacterial activity of novel actinonin derivatives containing benzimidazole heterocycles” (2009) are MIC values, retold here.

≈ marks a conversion by molar mass, not a printed value. Some results are limits rather than exact numbers.

The term MIC denotes the least concentration at which growth counts as inhibited. Lower therefore signals a more susceptible organism.

Holding throughout (type): functional
One assay has as its system Staphylococcus aureus. In words: Antimicrobial activity against Staphylococcus aureus CMCC 26112 after 24 hrs by broth microdilution method. The conditions noted are these: CMCC 26112, 24 h. An outline of the steps: (§1)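 Broth microdilution in Mueller-Hinton broth. Compounds tested across a doubling-dilution series, with cefoperazone as the positive control. Plates incubated 24 h at 37 °C. MIC taken as the lowest concentration showing no visible bacterial growth.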

For another assay, the system named is Micrococcus luteus. In words: Antimicrobial activity against Sarcina lutea CMCC 28001 after 24 hrs by broth microdilution method. The conditions noted are these: CMCC 28001, 24 h. Put shortly:
as §1
In general terms: Broth dilution looks for growth in wells or tubes with falling amounts of substance.

Another assay concerns Klebsiella pneumoniae. In words: Antimicrobial activity against Klebsiella pneumoniae CMCC 46117 after 24 hrs by broth microdilution method. Conditions: CMCC 46117, 24 h. An outline of the steps: as §1

Regarding `CCCC[C@H](CC(=O)NO)C(=O)N[C@H](c1nc2cc(C)ccc2[nH]1)C(C)C`, the MIC with Staphylococcus aureus was found to be 8 mg/L (≈ 21.4 µM); against Micrococcus luteus it was 8 mg/L (≈ 21.4 µM); against Klebsiella pneumoniae, 4 mg/L (≈ 10.7 µM).
Consider `CCCC[C@H](CC(=O)NO)C(=O)N[C@H](c1nc2cc(C(=O)NC3CCCCC3)ccc2[nH]1)C(C)C`, for which the MIC came to 64 mg/L (≈ 132 µM) in the assay with Staphylococcus aureus, 64 mg/L (≈ 132 µM) with Micrococcus luteus and 32 mg/L (≈ 65.9 µM) against Klebsiella pneumoniae.
On to `CCCC[C@H](CC(=O)NO)C(=O)N[C@H](c1nc2cc(C(=O)N3CCOCC3)ccc2[nH]1)C(C)C`, for which the values for the MIC with Staphylococcus aureus, in the assay with Micrococcus luteus and in the assay with Klebsiella pneumoniae were 16 mg/L (≈ 33.8 µM), 16 mg/L (≈ 33.8 µM) and 8 mg/L (≈ 16.9 µM), respectively.
Turning to `CCCC[C@H](CC(=O)NO)C(=O)N[C@H](c1nc2ccccc2[nH]1)C(C)C`, the MIC came out at 2 mg/L (≈ 5.55 µM) in the assay on Staphylococcus aureus, 4 mg/L (≈ 11.1 µM) with Micrococcus luteus and 0.5 mg/L (≈ 1.39 µM) in the assay on Klebsiella pneumoniae.
Turning to `CCCC[C@H](CC(=O)NO)C(=O)N[C@H](c1nc2cc(OC)ccc2[nH]1)C(C)C`, the MIC in the assay on Staphylococcus aureus, against Micrococcus luteus and against Klebsiella pneumoniae was 8 mg/L (≈ 20.5 µM) in each case.
As for `CCN1CCN(C(=O)N[C@@H](C(=O)N[C@@H]2C(=O)N3C(C(=O)O)=C(CSc4nnnn4C)CS[C@H]23)c2ccc(O)cc2)C(=O)C1=O` [CEFOPERAZONE], the minimum inhibitory concentration (MIC) in the assay on Staphylococcus aureus, with Micrococcus luteus and against Klebsiella pneumoniae was 0.25 mg/L (≈ 0.387 µM) in each case.
In the case of `CCCC[C@H](CC(=O)NO)C(=O)N[C@H](c1nc2cc(C(=O)Nc3ccc(OC)cc3)ccc2[nH]1)C(C)C`, the results for the MIC with Staphylococcus aureus, with Micrococcus luteus and in the assay on Klebsiella pneumoniae were 32 mg/L (≈ 62.8 µM), 16 mg/L (≈ 31.4 µM) and 16 mg/L (≈ 31.4 µM), respectively.
With `CCCC[C@H](CC(=O)NO)C(=O)N[C@H](c1nc2cc(C(=O)N3CCCCC3)ccc2[nH]1)C(C)C`, the MIC is above 64 mg/L in the assay with Staphylococcus aureus, above 64 mg/L against Micrococcus luteus and 8 mg/L (≈ 17 µM) against Klebsiella pneumoniae.
